Source: paper PMC8161485 (ACS Central Science, 2021)

Key:
[1] = system: AML02 primary AML specimen; experiment: Cell viability of primary AML specimen AML02; type: cell-based; details: Homo sapiens, read-out: AML02 LC50
Procedure, shortened: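 Primary AML samples came from consenting donors. Live mononuclear cells were isolated on a Ficoll-Paque density gradient and cryopreserved, with 40–70% viability after thawing. Cells were kept at 37 °C, humidified, 5% CO2.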

[2] = biological target: T1, P450BM3 variant V-H10(R47C,A87I) (Priestia megaterium, UniProt P14779, A181T/A185V/A198V/A291V/E253G/F206C/F88I/H237Q/L354V/P143S/R256S/R48C/S227R/T176I/V79N); experiment: Heme spin shift binding of MCL to P450 variant V-H10; parameters: species or system Bacillus megaterium
T1 sequence (P14779 1-1049 R48C/V79N/F88I/P143S/T176I/A181T/A185V/A198V/F206C/S227R/H237Q/E253G/R256S/A291V/L354V): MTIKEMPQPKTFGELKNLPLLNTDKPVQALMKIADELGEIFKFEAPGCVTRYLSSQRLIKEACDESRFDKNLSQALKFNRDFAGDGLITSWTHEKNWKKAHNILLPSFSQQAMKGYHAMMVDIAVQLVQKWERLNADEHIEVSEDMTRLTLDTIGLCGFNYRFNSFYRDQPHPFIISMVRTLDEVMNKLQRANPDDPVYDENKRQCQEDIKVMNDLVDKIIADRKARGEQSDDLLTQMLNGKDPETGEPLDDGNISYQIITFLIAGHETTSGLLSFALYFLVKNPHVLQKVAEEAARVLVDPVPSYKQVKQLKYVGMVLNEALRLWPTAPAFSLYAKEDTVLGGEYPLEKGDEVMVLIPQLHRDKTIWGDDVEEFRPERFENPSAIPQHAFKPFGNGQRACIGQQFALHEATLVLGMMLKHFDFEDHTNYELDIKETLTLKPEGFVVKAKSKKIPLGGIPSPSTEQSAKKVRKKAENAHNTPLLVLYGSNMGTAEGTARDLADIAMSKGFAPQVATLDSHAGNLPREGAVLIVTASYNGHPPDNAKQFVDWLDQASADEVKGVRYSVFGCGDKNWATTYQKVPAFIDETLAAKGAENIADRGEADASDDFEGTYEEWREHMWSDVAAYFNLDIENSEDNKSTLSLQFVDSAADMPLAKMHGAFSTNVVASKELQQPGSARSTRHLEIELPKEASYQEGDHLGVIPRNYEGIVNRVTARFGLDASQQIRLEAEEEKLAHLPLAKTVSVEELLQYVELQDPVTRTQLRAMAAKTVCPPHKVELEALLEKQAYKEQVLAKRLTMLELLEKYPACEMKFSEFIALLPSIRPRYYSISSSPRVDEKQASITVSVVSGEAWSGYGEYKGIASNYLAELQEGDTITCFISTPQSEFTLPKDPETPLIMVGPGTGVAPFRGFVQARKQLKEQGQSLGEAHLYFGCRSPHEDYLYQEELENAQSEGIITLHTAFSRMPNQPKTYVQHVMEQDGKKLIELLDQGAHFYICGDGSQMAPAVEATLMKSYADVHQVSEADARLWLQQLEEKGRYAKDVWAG
Procedure, shortened: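 Purified P450 (3 μM) in 50 mM or 1 M potassium phosphate, pH 8.0, titrated with test compound (5–2000 μM) from a 50 mM ethanol stock. Difference spectra (350–500 nm) were recorded at each step. Absorbance change at 390/420 nm (high/low spin) was fitted to a 1:1 binding model for KD. At least triplicate, room temperature.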

AML cells and LSCs = details: MCL vs PTL; cited from earlier work

Structure (SMILES): C=C1C(=O)O[C@H]2[C@H]1CCC(C)=C1CC[C@@](C)(O)[C@@H]12 [MCL, micheliolide]
- CC50 [1]: 20.3 µM
- Kd ([2]; 50 mM KPi pH 8.0, room temperature): 365 ± 53 µM
- Kd ([2]; 1 M KPi buffer (pH 8.0)): 128 µM
- LC50 in vitro relative to PTL (fold higher) (AML cells and LSCs): ~3 fold
